Shown are actives, neighbours in structure and some others; about 3.3% of the full set was active somewhere.
rCAG RNA binder: molecules binding r(CAG) RNA repeats; r(CAG) RNA repeat, TO-PRO-1 dye displacement fluorescence; inhibition, % at 3 µM; 1.3% of 370,000 active;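 active means inhibition above the plate cutoff, the mean of all test compounds on that plate plus 3 SD, cut at about 35% in these data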;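 further: higher means more dye released from RNA so lower well fluorescence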
ABHD4 inh: ABHD4 (mouse) inhibition, primary FP screen; AID 720543; inhibition, % at 8.92 µM; 0.54% of 370,000 active; purified mABHD4, FP-Rh probe fluorescence polarization;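 active means inhibition exceeding the mean over every tested compound plus 3 SD, cut at about 30% in these data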
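Assay system: Wild-type mouse ABHD4 protein | Medium: HEPES pH 7.0 buffer, 150 mM NaCl, 0.01% Pluronic F-127 | Incubation: Enzyme–compound pre-incubation 45 min, then probe 60 min, both 25 °C | Technique: Fluorescence polarization with parallel and perpendicular emission, 525/598 nm | Evaluation: % inhibition of FP-Rh probe binding versus controls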
SIAE primary: inhibitors of human sialic acid acetylesterase SIAE; SIAE FP-Rh probe binding, fluorescence polarization; 0.69% of 370,000 active; inhibition, % at 9.66 µM;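 active means inhibition above a cutoff: mean of compounds within the control limits plus 3 SD of those, cut at about 17% in these data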
Target sequence (Q9HAT2 whole entry, looked up): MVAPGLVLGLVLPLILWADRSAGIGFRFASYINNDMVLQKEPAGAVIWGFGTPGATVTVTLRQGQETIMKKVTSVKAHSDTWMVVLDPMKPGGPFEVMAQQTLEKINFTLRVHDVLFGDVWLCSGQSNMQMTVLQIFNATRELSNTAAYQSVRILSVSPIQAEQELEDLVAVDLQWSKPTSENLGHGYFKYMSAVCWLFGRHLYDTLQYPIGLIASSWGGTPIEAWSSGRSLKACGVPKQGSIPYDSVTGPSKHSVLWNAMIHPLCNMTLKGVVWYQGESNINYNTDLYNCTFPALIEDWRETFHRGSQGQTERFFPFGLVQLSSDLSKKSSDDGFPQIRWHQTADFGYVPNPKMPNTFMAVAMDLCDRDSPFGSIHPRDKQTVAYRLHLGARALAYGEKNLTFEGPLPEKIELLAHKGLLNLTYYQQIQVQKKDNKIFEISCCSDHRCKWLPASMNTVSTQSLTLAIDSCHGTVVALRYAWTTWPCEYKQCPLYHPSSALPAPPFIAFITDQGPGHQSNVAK
TCR CD3 inh: human TCR-CD3 binding inhibition; TAMRA-labeled TCR probe fluorescence, biochemical; inhibition, % at 9.4 µM; 0.37% of 360,000 active; in the data active means inhibition above about 19%;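 further: recombinant mutant TCR 2C K166C tagged with TAMRA read by polarization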
PRMT1 FP inh: blocks human protein arginine methyltransferase 1; Q99873; recombinant PRMT1, activity-based probe fluorescence polarization; inhibition, % at 2.79 µM; 1.3% of 370,000 active; AID 652257;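 active means inhibition above about 21% made by adding two undisclosed values, limit read from the data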
ABHD4 confirm: ABHD4 (mouse) inhibition, FP confirmation; 55% of 1,800 active; purified mABHD4, FP-Rh probe fluorescence polarization; AID 720658; inhibition, % at 8.92 µM; shares compounds with ABHD4 inh;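 active means mean inhibition across replicates above the hit cutoff set in the primary screen, cut at about 30% in these data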
SIAE confirm: human SIAE inhibition, confirmation; shares compounds with SIAE primary; SIAE FP-Rh activity-based probe, fluorescence polarization; inhibition, % at 9.66 µM; 13% of 2,300 active; AID 1117263;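 active means mean inhibition of the replicates above the hit cutoff set in the primary screen, cut at about 17% in these data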;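 further: inhibitors lower polarization as more probe stays unbound to SIAE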
Numbers stand for hits; n = inactive; x = not tested or not shown.

SMILES | rCAG RNA binder | ABHD4 inh | SIAE primary | TCR CD3 inh | PRMT1 FP inh | SIAE confirm | others
O=C(CCn1c2c(c3ccccc31)CCCC2)NNC(=O)c1cccc([N+](=O)[O-])c1 | n | n | 18 | n | n | n
O=C(C[N+]12CC[N+](CC(=O)c3ccc(F)cc3)(CC1)CC2)c1ccc(F)cc1 | n | n | n | n | n | x
COc1cccc(C(=O)/C=C2\Sc3ccccc3N2C)c1 | n | n | n | n | n | x
O=C(NC(=S)N(Cc1ccccc1)Cc1ccccc1)c1ccccc1F | n | n | 79 | n | n | n
NC(=O)c1ccc(NS(=O)(=O)c2ccc(Br)s2)cc1 | n | n | n | n | n | x
COC(=O)Cc1csc(Nc2ccc(F)c(Cl)c2)n1 | n | 36 | 22 | n | n | n | ABHD4 confirm=n
O=C(/C=C/c1ccc(Br)cc1)c1ccc(NC2=NCCCS2)cc1 | n | n | 40 | n | n | n
CC(C)N1C(=O)CC(Nc2ccc(N3CCOCC3)cc2)C1=O (stereo unspecified) | n | 33 | 21 | n | n | n | ABHD4 confirm=42
O=C1N/C(=N/O)S/C1=C/c1cccc([N+](=O)[O-])c1 | n | n | n | n | n | x
Cc1nc2ccccc2n2c(O)c(CC(=O)O)cc12 | n | 30 | 18 | n | 44 | 31 | ABHD4 confirm=74
CCn1nc(C(=O)Nc2ccc(S(=O)(=O)Nc3ncccn3)cc2)c2ccccc2c1=O | n | n | n | n | n | x
S=c1[nH]nc(COc2ccccc2)n1/N=C/c1cccc(Cl)c1Cl | n | n | n | n | n | x
COC(=O)[C@@H](CC(C)C)CP(=O)(OC)[C@@H](C)NC(=O)OCc1ccccc1 (stereo partly specified) | n | n | n | x | n | x
Cc1ccc(-c2nc3ccc(Br)cn3c2Cc2cccc(F)c2)cc1 | n | n | n | n | n | x
Oc1ccc2ccccc2c1/C=N/c1nccs1 | n | n | n | n | n | x
CCn1c(=O)n(CC(=O)N2CCN(C(C)=O)CC2)c(=O)c2ccccc21 | n | n | n | x | n | x
COc1ccc(-c2nc(-c3ccc4c(c3)OCO4)[nH]c2-c2ccc(OC)cc2)cc1 | n | n | 19 | n | n | n
O=S(=O)(c1ccc(N2CCCCCC2)nc1)N1CCCC1 | n | n | 20 | n | n | n
COc1ccc(NC(=O)N(C)C[C@H]2Oc3ccc(NS(=O)(=O)c4ccc(F)cc4)cc3C(=O)N([C@H](C)CO)C[C@@H]2C)cc1 | n | n | 18 | n | n | n
COc1ccc(C(=O)c2[nH]c(N)c(C(=O)NCCc3c[nH]c4ccccc34)c2-c2ccc(Cl)c(F)c2)cc1 | n | 34 | 21 | n | n | n | ABHD4 confirm=37
C=CCOc1ccc(CNn2cn[nH]c2=S)cc1OCC | n | n | 47 | n | n | n
O=C(CNc1ccc2ccccc2c1)N/N=C/c1cc2ccccc2nc1Cl | n | n | 18 | n | n | n
Cc1cccc(/C=C/C(=O)c2ccc(NC3=NCCCS3)cc2)c1 | n | n | 53 | n | n | n
Nc1[nH]c(C(=O)c2ccc(Br)cc2)c(-c2ccc(Cl)cc2[N+](=O)[O-])c1C(=O)NCCc1c[nH]c2ccccc12 | n | 40 | 20 | n | n | n | ABHD4 confirm=n
CCC(c1nnc(SCC(=O)NC2CCCCC2)n1Cc1ccccc1)N(C)C (stereo unspecified) | n | n | 19 | n | n | n
SMILES | rCAG RNA binder | ABHD4 inh | SIAE primary | TCR CD3 inh | PRMT1 FP inh | SIAE confirm | others
O=C(CCc1ccccc1)N[C@H]1[C@@H](OC(=O)c2cnccn2)CCC[C@@]12C(=O)N(Cc1ccccc1)c1ccccc12 | n | n | n | x | n | x
Oc1cccc(/C=N/Nc2cccc3cccnc23)c1 | n | n | n | n | n | x
CC(C)(C)c1ccc(/C=C/C(=O)c2ccc(NC3=NCCCS3)cc2)cc1 | n | n | 21 | n | n | n
CC(C)(C)c1ccc(C(=O)NNc2ccc(F)cc2F)cc1 | n | n | 22 | n | n | n
COc1ccc(/C=C/C(=O)NC(=S)Nc2cc([N+](=O)[O-])ccc2O)cc1OC | 52 | n | 18 | 50 | n | n
CC(=O)N1c2ccc(S(=O)(=O)NCc3ccccc3Cl)cc2CC1C (stereo unspecified) | n | n | 18 | n | n | n
COC(=O)[C@]12C[C@H](CC(=O)N3CCCC3)C(=O)N(Cc3ccc(Cl)cc3Cl)C1=C[C@H](C(C)C)O[C@@H]2C1CC1 | n | n | n | x | n | x
C/C(C=NNC(=O)CSc1nc2ccccc2n1C)=C\c1ccccc1 | n | n | n | x | n | x
CN(C(=O)c1ccc(OC2CCN(C(=O)c3cccnc3)CC2)cc1)C1CCCCC1 | n | n | 24 | n | n | n
c1ccc(-c2ccc3c(c2)NCCN3)cc1 | n | n | 17 | n | n | n
Cc1c(/C=N/NC(=O)c2ccccc2O)c2ccccn2c1C(=O)c1ccc(F)cc1 | n | n | 37 | n | n | n
CSc1nnc([C@@H](NC(=O)OC(C)(C)C)C(C)C)o1 | n | n | 18 | n | n | n
Cc1ccc(-n2ccnc(SCC(=O)NC3CCCC3)c2=O)cc1Cl | n | n | 17 | n | n | n
O=[N+]([O-])c1ccccc1/C=N/N1CCN(Cc2ccccc2)CC1 | n | n | n | n | n | x
C=CCOc1ccccc1CNc1ccccc1C | n | n | 20 | n | n | n
N#CC/C(N)=N/Nc1nc2ccccc2nc1Cc1ccccc1 | n | n | 50 | n | n | n
CN(Cc1ccccc1)C(=O)CN1C(=O)NC2(CCCC2)C1=O | n | n | n | n | n | x
Cc1ccc(CNC(=O)OC(C)(C)C)c(/C=C/S(=O)(=O)NC2CCCC2)c1 | n | n | n | x | n | x
CCCC1CCC2(CCCN2CCOC(=S)Nc2ccccc2)CC1 (stereo unspecified) | x | n | n | x | n | x
CCOC(=O)N1CCN(S(=O)(=O)c2ccc3c4c(cccc24)C(=O)N3)CC1 | n | n | n | n | n | x
CC(C)(C)c1csc(NC(=O)c2ccccc2O)n1 | n | n | n | n | n | x
O=C(CSc1nnc(SCc2cccc3ccccc23)s1)N/N=C/c1c[nH]c2ccccc12 | n | n | 30 | n | n | n
S=c1[nH]nc(COc2ccc(Cl)cc2)n1-c1ccccc1 | n | n | n | n | n | x
CC1(C)CC(=O)C2=C(C1)Nc1ccccc1S2 | n | n | n | n | n | x
CN(C)N1C(N)=C(C#N)C(c2ccc(F)cc2)C2=C1CCCC2=O (stereo unspecified) | n | n | 19 | n | n | n
COCCCOc1cc(NCc2ccccc2)c2ncn(C(C)C)c2c1 | n | n | n | n | n | x
